# Test results from ChEMBL document CHEMBL1121573, “2-(Aminomethyl)phenols, a new class of saluretic agents. 1. Effects of nuclear substitution” (J Med Chem, 1980).
# Key:
# Rattus norvegicus [1] = assay: Compound administered orally at a dose of 1 mg/kg was evaluated for salidiuretic activity measured as sodium ion excretion in Rat; conditions: in vivo, po
# Canis familiaris [2] = assay: Oral diuretic activity was evaluated by measuring Cl- excretion in dog at 5 mg/kg after […] ( 0 - 6 hr); assay type: ADME, organism-based, Canis lupus familiaris, Urine; parameters: dose 5 mg/kg, route intraperitoneal; conditions: in vivo
# Rattus norvegicus [3] = assay: Oral diuretic activity was evaluated by measuring K+ excretion in Rat at 27 mg/kg after po administration ( 0 - 5 hr); conditions: in vivo
# Canis familiaris [4] = assay: Oral diuretic activity was evaluated by measuring Cl- excretion in dog at 2 mg/kg after […] ( 0 - 6 hr); assay type: ADME, organism-based, Canis lupus familiaris, Urine; parameters: dose 2 mg/kg, route intraperitoneal; conditions: in vivo
# Rattus norvegicus [5] = assay: Oral diuretic activity was evaluated by measuring K+ excretion in Rat at 81 mg/kg […] ( 0 - 5 hr); assay type: ADME, organism-based, Urine; parameters: dose 81 mg/kg
# How it was run: (§1)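 Female Charles-River rats (150–170 g) were kept overnight on a sugar diet with water ad libitum. Test substance was dissolved in DMF and diluted with water containing Tween 80 to a final 4% DMF vehicle, then given po in 5.0 mL. Rats were housed three per metabolism cage, and 0–5 h urine was assayed for Na⁺, K⁺ and Cl⁻ alongside concurrent placebo groups. Values are mequiv × 100 per cage, geometric means of three cages per dose.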
# Rattus norvegicus [6] = assay: Maximum fall in mean arterial blood pressure was measured in SH rats when compound was administered at 20 mg/kg perorally; assay type: functional; conditions: route oral
# Canis familiaris [7] = assay: Oral diuretic activity was evaluated by measuring K+ excretion in dog at 1 mg/kg after […] ( 0 - 6 hr); assay type: ADME, organism-based, Canis lupus familiaris, Urine; parameters: dose 1 mg/kg; conditions: in vivo
# How it was run: (§2)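 Spontaneous urine was pooled with bladder urine collected by catheterization at 6 h. Volume was measured and Na+, K+ and Cl− were determined by standard methods. Values are geometric means.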
# Canis familiaris [8] = assay: Oral diuretic activity was evaluated by measuring Na+ excretion in dog at 5 mg/kg after […] ( 0 - 6 hr); assay type: ADME, organism-based, Canis lupus familiaris, Urine; parameters: dose 5 mg/kg; conditions: in vivo
# How it was run: (§3)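 Dogs; spontaneous urine was pooled with bladder urine drained by catheter at the end of 6 h. Urine volume was measured, and aliquots were assayed for Na+, K+ and Cl− by standard methods. Values are geometric means, expressed as mequiv over 0–6 h.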
# Rattus norvegicus [9] = assay: Oral diuretic activity was evaluated by measuring Cl- excretion in Rat at 3 mg/kg after […] ( 0 - 5 hr); assay type: ADME, organism-based, Urine; parameters: dose 3 mg/kg, route intraperitoneal; conditions: in vivo
# [10] = Compound administered orally at a dose of 5 mg/kg was evaluated for salidiuretic activity measured as sodium ion excretion in Rat; assay type: organism-based; parameters: dose 5 mg/kg; conditions: Urine
# How it was run: (§4)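 Female Charles-River rats (150–170 g), overnight on sugar diet with water ad libitum. Compound dissolved in DMF, diluted with water containing Tween 80 (final 4% DMF), given po in 5.0 mL; concurrent vehicle placebo. Three rats per metabolism cage; 0–5 h urine analysed for Na+, K+, Cl-. Values: mequiv × 100 per cage, geometric means of three cages per dose; scored 0–6 by Na+.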
# Canis familiaris [11] = assay: Oral diuretic activity was evaluated by measuring K+ excretion in dog at 5 mg/kg after ip administration ( 0 - 6 hr); assay type: ADME, organism-based, Canis lupus familiaris, Urine; parameters: dose 5 mg/kg, route intraperitoneal; conditions: in vivo
# How it was run: as §2
# [12] = Evaluated for salidiuretic activity measured as sodium ion excretion in Rat, administered orally at a dose of 16.5 mg/kg; assay type: organism-based; parameters: dose 16.5 mg/kg; conditions: Urine
# How it was run: as §4
# Canis familiaris [13] = assay: Oral diuretic activity was evaluated by measuring Cl- excretion in dog at 1 mg/kg after […] ( 0 - 6 hr); assay type: ADME, organism-based, Canis lupus familiaris, Urine; parameters: dose 1 mg/kg, route intraperitoneal; conditions: in vivo
# Rattus norvegicus [14] = assay: Oral diuretic activity was evaluated by measuring Cl- excretion in Rat at 81 mg/kg after po administration ( 0 - 5 hr); conditions: in vivo
# Rattus norvegicus [15] = assay: Oral diuretic activity was evaluated by measuring Cl- excretion in Rat at 27 mg/kg after […] ( 0 - 5 hr); assay type: ADME, organism-based, Urine; parameters: dose 27 mg/kg, route intraperitoneal; conditions: in vivo
# Rattus norvegicus [16] = assay: Oral diuretic activity was evaluated by measuring K+ excretion in Rat at 3 mg/kg […] ( 0 - 5 hr); assay type: ADME, organism-based, Urine; parameters: dose 3 mg/kg
# How it was run: as §1
# Canis familiaris [17] = assay: Compound administered intravenously at a dose of 5 mg/kg was evaluated for salidiuretic activity measured as sodium ion excretion in Dog; assay type: ADME, organism-based, Canis lupus familiaris, Urine; parameters: dose 5 mg/kg, route intravenous; conditions: in vivo, iv
# How it was run: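 Conditioned female mongrel dogs, postabsorptive, water-loaded (500 mL po) 1 h before sodium pentobarbital anesthesia (30 mg/kg iv). Bladder catheter; creatinine 4 g sc; phosphate–mannitol buffer pH 7.4 infused (3.0 mL/min) throughout. […] Urine Na+ measured; response scored 0–6.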
# Rattus norvegicus [18] = assay: Oral diuretic activity was evaluated by measuring Cl- excretion in Rat at 9 mg/kg […] ( 0 - 5 hr); assay type: ADME, organism-based, Urine; parameters: dose 9 mg/kg; conditions: in vivo
# How it was run: as §1
# Canis familiaris [19] = assay: Oral diuretic activity was evaluated by measuring K+ excretion in dog at 2 mg/kg after ip administration ( 0 - 6 hr); assay type: ADME, organism-based, Canis lupus familiaris, Urine; parameters: route intraperitoneal, dose 2 mg/kg; conditions: in vivo
# How it was run: as §2
# Rattus norvegicus [20] = assay: Evaluated for salidiuretic activity measured as sodium ion excretion in Rat, administered orally at a dose of 50 mg/kg; assay type: functional, Urine; parameters: unit not given beside the values; conditions: route oral
# How it was run: as §4
# Rattus norvegicus [21] = assay: Maximum fall in mean arterial blood pressure was measured in SH rats when compound was administered at 40 mg/kg perorally; assay type: functional; conditions: route oral
# Rattus norvegicus [22] = assay: Oral diuretic activity was evaluated by measuring K+ excretion in Rat at 9 mg/kg after […] ( 0 - 5 hr); assay type: ADME, organism-based, Urine; parameters: dose 9 mg/kg; conditions: in vivo
# How it was run: as §1
# Canis familiaris [23] = assay: Oral diuretic activity was evaluated by measuring Na+ excretion in dog at 2 mg/kg after […] ( 0 - 6 hr); assay type: ADME, organism-based, Canis lupus familiaris, Urine; parameters: dose 2 mg/kg; conditions: in vivo
# How it was run: as §3
# Canis familiaris [24] = assay: Oral diuretic activity was evaluated by measuring Na+ excretion in dog at 1 mg/kg after ip administration ( 0 - 6 hr); assay type: ADME, organism-based, Canis lupus familiaris, Urine; parameters: dose 1 mg/kg, route intraperitoneal; conditions: in vivo
# How it was run: as §2
# Rattus norvegicus [25] = species on record: Rattus norvegicus; assay: Time taken for the decrease in arterial pressure was measured; assay type: functional, Artery
# Rattus norvegicus [26] = assay: Oral diuretic activity was evaluated by measuring Na+ excretion in Rat at 9 mg/kg […] ( 0 - 5 hr); assay type: ADME, organism-based, Urine; parameters: dose 9 mg/kg
# How it was run: (§5)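 Female Charles-River rats (150–170 g) were kept overnight on a sugar diet with water ad libitum. Compound was dissolved in DMF, then diluted with water containing Tween 80 (3 drops/100 mL) to a final 4% DMF, and given po in 5.0 mL. Rats were housed three per metabolism cage. Urine from 0–5 h was analysed for Na+, K+ and Cl−, with concurrent placebo controls. Values are mequiv × 100 per cage, geometric mean of three cages per dose.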
# Rattus norvegicus [27] = assay: Oral diuretic activity was evaluated by measuring Na+ excretion in Rat at 27 mg/kg […] ( 0 - 5 hr); assay type: ADME, organism-based, Urine; parameters: dose 27 mg/kg
# How it was run: as §5
# Rattus norvegicus [28] = assay: Oral diuretic activity was evaluated by measuring Na+ excretion in Rat at 3 mg/kg […] ( 0 - 5 hr); assay type: ADME, organism-based, Urine; parameters: dose 3 mg/kg
# How it was run: as §5
smiles,measurement,setting,value
CC(C)(C)c1cc(Cl)c(O)c(CN)c1.Cl,Diuretic activity,Rattus norvegicus [1],2.1
same,Diuretic activity,Canis familiaris [2],54.25
same,Diuretic activity,Rattus norvegicus [3],0.94
same,Diuretic activity,Canis familiaris [4],51.63
same,Diuretic activity,Rattus norvegicus [5],0.9
same,MAP,Rattus norvegicus [6],9 mmHg
same,Diuretic activity,Canis familiaris [7],6.5
same,Diuretic activity,Canis familiaris [8],43.13
same,Diuretic activity,Rattus norvegicus [9],2.4
same,Diuretic activity,[10],3.6
same,Diuretic activity,Canis familiaris [11],10.38
same,Diuretic activity,[12],4.2
same,Diuretic activity,Canis familiaris [13],38.25
same,Diuretic activity,Rattus norvegicus [14],4.87
same,Diuretic activity,Rattus norvegicus [15],4.31
same,Diuretic activity,Rattus norvegicus [16],0.52
same,Diuretic activity,Canis familiaris [17],> 900
same,Diuretic activity,Rattus norvegicus [18],3.7
same,Diuretic activity,Canis familiaris [19],9.13
same,Diuretic activity,Rattus norvegicus [20],3.9
same,MAP,Rattus norvegicus [21],35 mmHg
same,Diuretic activity,Rattus norvegicus [22],0.71
same,Diuretic activity,Canis familiaris [23],40.38
same,Diuretic activity,Canis familiaris [24],28.38
same,Duration,Rattus norvegicus [25],24 h
same,Diuretic activity,Rattus norvegicus [26],2.68
same,Diuretic activity,Rattus norvegicus [27],3.16
same,Diuretic activity,Rattus norvegicus [28],1.75
